Measurements: publication PMC4330091 (Bioorganic & medicinal chemistry, 2014)
pIC50: −log10 of the molar value. Read-outs that look alike come from different tables or passages of the source. Marks after values point to notes of the source that are not given here.

Legend:
[1] = system: HT-29 colon cancer cell line; assay: MTT anti-proliferative assay on HT-29; format: cell-based, human; conditions: read-out: IC50, HT-29
[2] = system: MCF-10A non-tumorigenic human breast epithelial cell line; assay: MTT anti-proliferative assay on MCF-10A; format: cell-based; conditions: read-out: IC50, MCF-10A
[3] = system: MCF-7 breast cancer cell line; assay: MTT anti-proliferative assay on MCF-7; format: cell-based, human; conditions: read-out: IC50, MCF-7
MCF-7 cells [4] = system: MCF-7 cells
MCF-7 cells [5] = assay: Cytokinesis-block micronucleus assay; conditions: for % Binucleated cells (Mitotic rate) / Micronucleus (MNi) (mean ± SD): 72 h treatment; for % Binucleated cells (Mitotic rate): MCF-7, mean (SD); for increase in micronucleus forming activity compared to control (untreated cells): MCF-7; for Micronucleus (MNi) (mean ± SD): micronucleated cells in 500 binucleated MCF-7 cells
MCF-7 = assay: ROS production; format: cell-based, human; conditions: MCF-7, 72 h
[6] = Cyclic voltammetry in CH3CN; format: physicochemical; conditions: 0.1 M [NBu4n]PF6, 100 mV/s, vs Ag/AgCl
Method in brief: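 Test compound dissolved at 2 × 10⁻³ M in deoxygenated CH3CN with 0.1 M [NBuⁿ₄]PF₆ as supporting electrolyte; cyclic voltammograms recorded on these solutions.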

[7] = CH3CN, vs Ag/AgCl, cited from earlier work
[8] = system: HT-29 colon cancer cell line; conditions: read-out: IC50, HT-29; MTT assay, 72 h drug exposure; cited from earlier work
[9] = system: MCF-10A non-tumorigenic human breast epithelial cell line; conditions: cited from earlier work
[10] = system: MCF-7 breast cancer cell line; conditions: cited from earlier work; for pIC50: read-out: IC50, MCF-7, MTT assay, 72 h drug exposure
MCF-7 cells [11] = conditions: ref 35 (Yared et al.); cited from earlier work
[12] = MTT assay, 72 h drug exposure, SD in parenthesis
[13] = ref 14. J. Organometal. Chem 749 (2014) 204–214
[14] = ref 13. Dalton Trans. 40 (2011) 9557–9565

## O=C(O)[c-]1cccc1.O=C(O)[c-]1cccc1.[Fe+2] [1-1′ferrocenedicarboxilic acid]
[1]; [12]
  pIC50: 3.39

## Oc1ccc(-n2cccc2)cc1 [4-(1H-pyrrol-1yl)phenol]
[2]; Homo sapiens, MCF-10A, 72 h
  pIC50: 3.26
[1]; Homo sapiens, HT-29, 72 h
  pIC50: 3.68
[3]; Homo sapiens, MCF7, 72 h
  pIC50: 3.60

## O=C(Oc1ccc(-n2cccc2)cc1)[c-]1cccc1.O=C(Oc1ccc(-n2cccc2)cc1)[c-]1cccc1.[Fe+2] [Fc-(CO2-Ph-4-Py)2, 1,1′-4-(1H-pyrrol-1-yl)phenyl ferrocenedicarboxylate]
MCF-7 cells [4]
  Micronucleus (MNi) (mean ± SD): 15 (1) ^**
  increase in micronucleus forming activity compared to control (untreated cells): up to 5 fold
  increase in micronucleus-forming activity: up to 5 fold
MCF-7 cells [5]; 0.1 μM
  % Binucleated cells (Mitotic rate): 18 (7) ^* %
MCF-7 cells [5]; 1 μM
  % Binucleated cells (Mitotic rate): 33 (13) ^* %
MCF-7 cells [5]; 10 μM
  % Binucleated cells (Mitotic rate): 25 (6) ^* %
[2]; [12]
  pIC50: 3.53
MCF-7
  ROS production (in words): significant increase
[6]
  E1/2: 910 mV
  Epa: 958 mV
  Epc: 862 mV
  ΔE: 96 mV
[1]; [12]
  pIC50: 3.72
[3]; [12]
  pIC50: 4.34

## O=C(Oc1ccc(Br)cc1)[c-]1cccc1.[Fe+2].c1cc[cH-]c1 [Fc-CO2-Ph-4-Br, 4-bromophenyl ferrocenecarboxylate]
[7]; [13]
  E1/2: 532 mV
  Epa: 580 mV
  Epc: 484 mV
  ΔE: 96 mV
[8]
  pIC50: 4.62
[9]; read-out: IC50, MCF-10A, MTT assay, 72 h drug exposure
  pIC50: 3.45
[10]
  pIC50: 5.04

## O=C(Oc1ccc(-n2cccc2)cc1)[c-]1cccc1.[Fe+2].c1cc[cH-]c1 [Fc-CO2-Ph-4-Py, 4-(1H-pyrrol-1-yl)phenyl ferrocenecarboxylate]
[9]; non-tumorigenic human breast epithelial cell line MCF-10A
  anti-proliferative activity (in words): high anti-proliferative activity
[10]; hormone-dependent breast cancer cell line MCF-7
  anti-proliferative activity (in words): high anti-proliferative activity

## C[C@]12CC[C@@H]3c4ccc(OC(=O)[c-]5cccc5)cc4CC[C@H]3[C@@H]1CC[C@@H]2O.[Fe+2].c1cc[cH-]c1 [Fc-CO2-estradiol, ferrocenoyl 17β-hydroxy-estra-1,3,5(10)-trien-3-olate]
[7]; [14]
  E1/2: 756 mV
  Epa: 801 mV
  Epc: 711 mV
  ΔE: 90 mV
MCF-7 cells [5]; 0.01 μM
  % Binucleated cells (Mitotic rate): 33 (2) ^* %
  increase in micronucleus forming activity compared to control (untreated cells): 3 fold
MCF-7 cells [5]; 0.1 μM
  % Binucleated cells (Mitotic rate): 39 (9) ^* %
  Micronucleus (MNi) (mean ± SD): 25
  increase in micronucleus forming activity compared to control (untreated cells): 4 fold
MCF-7 cells [5]; 1 μM
  % Binucleated cells (Mitotic rate): 34 (9) ^* %
  Micronucleus (MNi) (mean ± SD): 29
  increase in micronucleus forming activity compared to control (untreated cells): 4 fold
MCF-7 cells [5]; concentration near IC50, MCF-7
  increase in micronucleus-forming activity: up to 4 fold
[2]; [12]
  pIC50: 3.92
MCF-7
  ROS production (in words): significant increase
[8]
  pIC50: 4.61
[10]
  pIC50: 5.05

## [Fe+2].c1cc[cH-]c1.c1cc[cH-]c1 [Fc/Fc^+, ferrocene]
[6]
  E1/2: 454 mV
  Epa: 494 mV
  Epc: 414 mV
  ΔE: 80 mV

## F[B-](F)(F)F.[Fe+3].c1cc[cH-]c1.c1cc[cH-]c1 [Ferricenium tetrafluoroborate]
[8]
  pIC50: 3.74
[10]
  pIC50: 3.82

## O=C(O)Cc1ccc[cH-]1.[Fe+2].c1cc[cH-]c1 [Ferroceneacetic acid]
[2]; [12]
  pIC50: 4.07
[1]; [12]
  pIC50: 3.60
[3]; [12]
  pIC50: 3.23

## COS(C)(=O)=O [MMS, methyl methane sulphonate]
MCF-7 cells [5]; 94.4 μM
  % Binucleated cells (Mitotic rate): 28 (3) ^* %
  Micronucleus (MNi) (mean ± SD): 62 (6) ^***

## C[C@]12CC[C@@H]3c4ccc(O)cc4CC[C@H]3[C@@H]1CC[C@@H]2O [β-estradiol]
MCF-7 cells [11]
  increase in the micronucleus-forming activity: 3 fold
